Sampled rows, rich in hits. Any-hit rate of the full collection: about 3.7%.
E-sel inducer: E-selectin induction on HUVECs; P16581; HUVEC E-selectin immunofluorescence imaging; normalized: neutral wells 0, TNF-alpha wells 100; activation, % at 7.58 µM; 260,000 compounds, 0.37% hits;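 active means mean E-selectin-positive cell signal at least 10% of the positive control, reached in at least 60% of replicates, without over 20% cell loss; inconclusive means no rule given, readout overlaps actives, possibly toxicity-flagged; inactive means the rest, including those meeting only one limit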
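Assay system: HUVEC primary endothelial cells. Input: 3,000 HUVEC seeded per well. Doses: one compound dose added by pin transfer. Read-out basis: % PE-positive cells. Benchmarks: TNF-alpha high, DMSO low. Detection: immunofluorescence imaging. Buffer or medium: EGM-2, gelatin.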
ERAP1 HTS inh: inhibitors of human ERAP1 aminopeptidase; recombinant ERAP1, Leu-AMC fluorescence, 60 min; inhibition, % at 10.7 µM; 340,000 compounds, 0.15% hits; AID 652197;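 active means mean replicate inhibition of at least 30%, or all replicates individually reaching that 30% level; inactive means mean below 30% and not every replicate reaching it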
Target sequence (Q9NZ08 whole entry, looked up): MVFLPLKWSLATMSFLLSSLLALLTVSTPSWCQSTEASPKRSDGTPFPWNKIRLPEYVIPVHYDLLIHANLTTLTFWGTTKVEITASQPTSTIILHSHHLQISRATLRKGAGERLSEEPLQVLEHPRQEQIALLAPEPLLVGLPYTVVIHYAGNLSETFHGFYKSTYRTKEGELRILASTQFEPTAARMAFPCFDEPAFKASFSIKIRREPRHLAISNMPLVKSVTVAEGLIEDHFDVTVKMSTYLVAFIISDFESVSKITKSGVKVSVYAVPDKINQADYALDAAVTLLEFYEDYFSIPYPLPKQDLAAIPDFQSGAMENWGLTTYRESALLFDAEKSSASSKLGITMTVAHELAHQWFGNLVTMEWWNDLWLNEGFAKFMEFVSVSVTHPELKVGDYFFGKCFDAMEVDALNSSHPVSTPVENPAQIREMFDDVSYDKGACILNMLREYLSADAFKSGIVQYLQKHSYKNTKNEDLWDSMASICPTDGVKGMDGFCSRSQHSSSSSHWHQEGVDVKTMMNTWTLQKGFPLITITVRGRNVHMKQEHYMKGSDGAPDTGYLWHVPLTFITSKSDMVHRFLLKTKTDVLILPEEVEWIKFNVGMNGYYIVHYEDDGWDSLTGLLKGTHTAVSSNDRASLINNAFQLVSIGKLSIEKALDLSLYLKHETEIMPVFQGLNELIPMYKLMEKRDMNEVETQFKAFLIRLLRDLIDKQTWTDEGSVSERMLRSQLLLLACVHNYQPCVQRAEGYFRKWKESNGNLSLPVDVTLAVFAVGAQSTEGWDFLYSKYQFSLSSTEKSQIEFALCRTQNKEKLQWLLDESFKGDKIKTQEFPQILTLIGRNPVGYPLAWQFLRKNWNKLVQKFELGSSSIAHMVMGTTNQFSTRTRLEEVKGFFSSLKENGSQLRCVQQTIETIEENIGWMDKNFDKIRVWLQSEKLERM
DENV2 CPE: DENV2-induced cell death inhibition | DENV2-infected cells, cytopathic effect rescue, plate reader | CPE inhibition, % at 9.99 µM | 350,000 compounds, 1.7% hits; in the data active means CPE inhibition above about 20%, passing the limit was not always enough; inconclusive means no clear call, values can overlap the other calls; tested in BHK-21 cells
CFTR F508del cor: CFTR F508del correction in bronchial cells. CFBE cells, YFP halide quenching; stimulated with forskolin plus potentiator P3; % fluorescence drop versus neutral controls. activity (quench increase), % at 7.58 µM. 350,000 compounds, 0.36% hits. AID 720511;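 active means mean added fluorescence quench of at least 8% versus neutral control, with both replicates also reaching 8%; inconclusive means only one of the mean or replicate conditions met; inactive means mean below 8% and not both replicates reaching 8%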;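 further: cells transiently co-express mutant CFTR-F508del with the halide-sensitive YFP; corrector assay measuring rescue of mutant channel to the surface after 24 h compound exposure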
FGF22 binding: shifts melting point of recombinant human FGF22 | activity (Tm shift, normalised), % at 9.99 µM | Q9HCT0 | recombinant FGF22 thermal shift, SYPRO orange fluorescence; percent of sucrose octasulfate shift, DMSO zero | AID 651658 | 340,000 compounds, 1.5% hits;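 active means mean Tm shift, scaled 0 neutral to 100 positive control, at about 1.3% or above, every replicate too, limit read from the data; inconclusive means no clear call, values can overlap the other calls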
A number is an active result; i = inactive; ? = inconclusive; nt = no result given; ! = not confirmed by another sample.

SMILES	E-sel inducer	ERAP1 HTS inh	DENV2 CPE	CFTR F508del cor	FGF22 binding
O=C(NCCc1ccncc1)[C@@H]1[C@@H](CO)[C@@H]2Cn3c(ccc(C4=CCCCC4)c3=O)[C@H]1N2CC1CC1	i	nt	i	nt	i
O=C(O)CC(NC(=O)C12CC3CC(CC(C3)C1)C2)c1ccc(OC2CCCC2)cc1 (stereo not drawn)	nt	i	22	i	i
O=C(NCC[C@@H]1CC[C@@H](NS(=O)(=O)c2cccc(F)c2)[C@@H](CO)O1)Nc1cc(F)ccc1F	i	i	24.2	i	i
C[C@H]1CN([C@@H](C)CO)C(=O)Cc2cc(NC(=O)Nc3ccc4c(c3)OCO4)ccc2O[C@@H]1CN(C)C(=O)Nc1ccc2c(c1)OCO2	i	i	i	i	i
C[C@@H]1CN([C@@H](C)CO)C(=O)c2cc(NC(=O)CCCCCC(=O)Nc3ccccc3N)ccc2O[C@H]1CN(C)Cc1ccncc1	nt	i	41.5	i	i
CN(Cc1ccccc1)S(=O)(=O)c1ccc(Cl)c(C(=O)OCC(=O)NC2CCS(=O)(=O)C2)c1 (stereo not drawn)	i	i	32.3	i	i
Cc1ccccc1NC(=O)/C(=C/c1cccs1)NC(=O)c1ccco1	i	i	27	nt	i
C[C@@H]1CN([C@H](C)CO)C(=O)c2cc(NC(=O)CCC(F)(F)F)ccc2O[C@@H](C)CCCCO[C@H]1CN(C)S(=O)(=O)c1cn(C)cn1	i	i	i	i	i
COc1ccc2c3c([nH]c2c1)[C@H](CO)N(C(=O)Nc1ccccc1F)CC31CN(C(C)=O)C1	i	i	i	i	i
CCCNC(=O)N1C[C@@H](C)[C@H](OC)CN(C)C(=O)c2cc(NC(=O)C3CCC3)ccc2OC[C@@H]1C	i	nt	nt	i	nt
CCCCNc1c([N+](=O)[O-])c(=O)n(C)c2ccccc12	48	i	i	i	i
C[C@H]1CN([C@@H](C)CO)C(=O)c2cc(NC(=O)Nc3ccc(C(F)(F)F)cc3)ccc2O[C@@H]1CN(C)C(=O)NC1CCCCC1	i	i	i	i	i
COc1ccc(-c2cc(C)nc3c(-c4ccccc4)cnn23)cc1	i	i	i	i	42.9
CC1(C(=O)NCc2ccccc2)CN(S(C)(=O)=O)CC(=O)N1CCc1ccc(O)cc1 (stereo not drawn)	i	i	26.0	i	i
COc1cccc(N2CCN(C(=O)c3ccc(CS(=O)c4ccc(C)cc4)o3)CC2)c1 (stereo not drawn)	nt	i	i	9.6	i
COCC(=O)N1CCC2(CC1)CN(C(=O)NC1CCCC1)[C@@H](CO)c1c2c2ccc(OC)cc2n1C	i	i	i	i	i
C[C@H]1CN([C@@H](C)CO)C(=O)c2cc(NC(=O)Cn3cnnn3)ccc2O[C@H]1CN(C)Cc1ccc(-c2ccccc2)cc1	i	i	33	i	nt
Cc1cc(C(=O)Nc2cccc3c2O[C@@H](CN(C)Cc2ccc(C(F)(F)F)cc2)[C@H](C)CN([C@@H](C)CO)C3=O)n(C)n1	i	i	i	i	i
CC(C)NC(=O)Nc1cccc2c1O[C@@H](CN(C)Cc1ccc(Cl)c(Cl)c1)[C@H](C)CN([C@@H](C)CO)C2=O	i	i	i	i	i
Cc1ccc(S(=O)(=O)N[C@@H]2CC[C@@H](CCNC(=O)Nc3ccc(Cl)cc3)O[C@H]2CO)cc1	i	i	i	i	i
CCCSc1ccc([C@@H]2[C@H]3C(=O)N(CC)C(=O)[C@H]3[C@]3(C(=O)OC)CCCN23)cc1OC	i	i	102	i	i
S=c1nn[nH]c2ccccc12	i	i	i	i	43
Cn1ncc(Cl)c1C(=O)N1CCN(c2ccc(F)cc2)CC1	i	i	50.1	i	i
COc1ccc2c3c([nH]c2c1)[C@H](CO)NCC31CN(C(=O)Cc2cccnc2)C1	i	i	i	i	i
CCC(=O)N1CC2(CCN(C(=O)NC(C)C)CC2)c2c(n(C)c3cc(OC)ccc23)[C@H]1CO	i	nt	i	i	i
SMILES	E-sel inducer	ERAP1 HTS inh	DENV2 CPE	CFTR F508del cor	FGF22 binding
O=S(=O)(Nc1cccc(S(=O)(=O)N2CCCCC2)c1)c1ccccc1F	i	i	i	i	43.5
CC=Cc1ccc2n(c1=O)C[C@H]1[C@H](CO)[C@@H](C(=O)NCCC)[C@@H]2N1Cc1nccs1 (mixture of isomers)	i	i	?	i	i
C[C@H](CO)N1C[C@H](C)[C@@H](CN(C)C(=O)C2CC2)OCc2cnnn2CCCC1=O	i	i	49!	i	i
COc1cccc(S(=O)(=O)N[C@H]2CC[C@H](CCn3cc(-c4ccccn4)nn3)O[C@H]2CO)c1	i	i	i	i	i
CCN[C@H]1CN(CCCOC)S(=O)(=O)c2sc(S(N)(=O)=O)cc21	i	i	i	10	i
O=C(CC1CC1)N1CC2(C1)[C@@H](c1ccccc1)[C@@H](CO)N2CC1CCOCC1	i	i	i	i	i
Nc1ccccc1C(O)(Cc1ccccc1)c1ccccc1 (stereo not drawn)	i	i	36	i	i
COc1cc(-c2cc3nc(NCc4cccc(Cl)c4)ccn3n2)cc(OC)c1OC	nt	i	i	i	i
CCc1noc(C)c1C(=O)Nc1nnc(C(CC)CC)s1	nt	i	i	i	i
CCCC(=O)Nc1ccc2c(c1)C(=O)N(C)[C@@H]1CC[C@@H](CC(=O)NCc3ccccc3F)O[C@H]1CO2	i	nt	i	i	i
COC(=O)Cc1ccc(OC2(C)CCN(Cc3csc4ccccc34)C2)cc1 (stereo not drawn)	i	i	25.7	i	i
CO[C@@H]1CN(C)C(=O)c2ccc(NS(=O)(=O)c3cccc(F)c3)cc2OC[C@@H](C)NC[C@@H]1C	i	i	71	i	i
CN1C(=O)c2cc(NC(=O)Cc3ccccc3)ccc2OC[C@H]2O[C@@H](CC(=O)NCc3ccc(Cl)cc3)CC[C@@H]21	i	nt	nt	i	nt
CN(C)C(=O)C[C@@H]1C=C[C@H](NC(=O)Nc2cccc(F)c2)[C@@H](CO)O1	i	i	i	i	i
COc1cccc(C2(c3cccc(OC)c3)CC2C(=O)Nc2ccc(F)cc2)c1 (stereo not drawn)	i	i	32	i	i
O=C(C[C@@H]1C[C@H]2c3cc(NC(=O)NC4CCCC4)ccc3O[C@H]2[C@@H](CO)O1)NCC1CC1	i	i	i	i	i
CC(C)Oc1ccccc1OC1(C)CCN(Cc2ccc(OC(F)(F)F)cc2)C1 (stereo not drawn)	i	i	42.2	i	i
CCCN1C[C@@H](C)[C@@H](OC)CN(C)C(=O)c2cc(NS(=O)(=O)c3cn(C)cn3)ccc2OC[C@H]1C	i	i	nt	i	i
C[C@@H]1CCCCO[C@@H](CN(C)S(=O)(=O)c2cn(C)cn2)[C@@H](C)CN([C@H](C)CO)C(=O)c2cc(NC(=O)Nc3ccc(F)cc3)ccc2O1	i	i	i	i	nt
COc1ccc2c3c(n(C)c2c1)[C@H](CO)N(C(=O)c1ccccc1)CC31CCN(CC2CC2)CC1	i	i	i	i	i
O=[N+]([O-])c1cc([N+](=O)[O-])c(Oc2cc(F)cc(F)c2)cc1NN1CCCCC1	i	i	25	i	i
CC(C)NC(=O)N(C)C[C@H]1OCCCC[C@@H](C)Oc2ccc(NS(=O)(=O)c3cn(C)cn3)cc2C(=O)N([C@@H](C)CO)C[C@H]1C	nt	i	i	i	i

From PubChem
